Reference: PubChem BioAssay AID623922 (The Scripps Research Institute Molecular Screening Center, 2012)
Calls of active or inactive are those of the source.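 The calls were made as follows: active = residual nuclease activity at or below 52% of the solvent-only control; inactive = the rest.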

Each compound was assayed against RecBCD enzyme subunit RecC (Escherichia coli (strain K12)) + RecBCD enzyme subunit RecB (Escherichia coli (strain K12)) (UniProt P07648+P08394) (assay: RecBCD dsDNA exonuclease activity remaining – biochemical, radioactivity readout, 50 µM single dose, counter-screen for AddAB inhibitor project, late-stage follow-up (AID 623922)). Conditions: purified RecBCD, [3H] dsDNA nuclease, TCA-soluble radioactivity; at 50 µM; stronger effect = lower value.
Method in brief: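 Assay system: purified E. coli RecBCD; Quantity: RecBCD enzyme at 4.5 nM; Medium: pH 8.5, 10 mM MgCl2, 25 µM ATP; Incubation: enzyme-compound mixing on ice, then 20 min nuclease reaction at 37 °C; Detection: acid-soluble radioactivity counts; Read-out basis: percent nuclease activity versus DMSO control, no-enzyme background subtracted.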

Sequence of RecBCD enzyme subunit RecC (Escherichia coli (strain K12)) + RecBCD enzyme subunit RecB (Escherichia coli (strain K12)) (P07648 whole entry, looked up): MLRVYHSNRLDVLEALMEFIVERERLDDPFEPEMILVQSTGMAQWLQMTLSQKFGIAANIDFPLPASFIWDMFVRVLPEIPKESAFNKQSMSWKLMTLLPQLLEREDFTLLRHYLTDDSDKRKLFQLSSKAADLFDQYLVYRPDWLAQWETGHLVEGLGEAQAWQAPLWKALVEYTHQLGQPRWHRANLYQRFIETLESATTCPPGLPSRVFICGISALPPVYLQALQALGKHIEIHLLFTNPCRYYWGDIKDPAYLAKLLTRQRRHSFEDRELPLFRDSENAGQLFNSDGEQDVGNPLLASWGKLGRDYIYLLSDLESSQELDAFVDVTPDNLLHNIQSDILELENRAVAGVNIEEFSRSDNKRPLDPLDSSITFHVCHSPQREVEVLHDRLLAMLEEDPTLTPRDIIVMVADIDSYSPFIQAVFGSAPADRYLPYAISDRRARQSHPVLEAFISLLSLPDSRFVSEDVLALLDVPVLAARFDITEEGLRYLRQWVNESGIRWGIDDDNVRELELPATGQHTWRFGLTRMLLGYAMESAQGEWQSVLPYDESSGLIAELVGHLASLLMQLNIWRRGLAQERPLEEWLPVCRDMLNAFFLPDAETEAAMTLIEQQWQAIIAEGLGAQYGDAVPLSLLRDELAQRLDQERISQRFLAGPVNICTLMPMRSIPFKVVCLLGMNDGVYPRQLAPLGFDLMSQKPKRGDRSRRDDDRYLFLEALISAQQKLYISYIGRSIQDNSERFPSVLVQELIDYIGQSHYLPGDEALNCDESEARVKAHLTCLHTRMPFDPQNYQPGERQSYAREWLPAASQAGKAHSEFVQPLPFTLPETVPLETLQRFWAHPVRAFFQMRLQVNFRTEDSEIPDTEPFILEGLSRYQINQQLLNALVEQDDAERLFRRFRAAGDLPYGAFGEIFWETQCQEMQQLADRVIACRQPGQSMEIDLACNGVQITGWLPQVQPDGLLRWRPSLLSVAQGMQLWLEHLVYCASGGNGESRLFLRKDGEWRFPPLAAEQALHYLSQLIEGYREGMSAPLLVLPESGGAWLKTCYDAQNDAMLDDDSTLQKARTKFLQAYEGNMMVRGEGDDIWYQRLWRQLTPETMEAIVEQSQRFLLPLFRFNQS
Sequence of RecBCD enzyme subunit RecC (Escherichia coli (strain K12)) + RecBCD enzyme subunit RecB (Escherichia coli (strain K12)) (P08394 whole entry, looked up): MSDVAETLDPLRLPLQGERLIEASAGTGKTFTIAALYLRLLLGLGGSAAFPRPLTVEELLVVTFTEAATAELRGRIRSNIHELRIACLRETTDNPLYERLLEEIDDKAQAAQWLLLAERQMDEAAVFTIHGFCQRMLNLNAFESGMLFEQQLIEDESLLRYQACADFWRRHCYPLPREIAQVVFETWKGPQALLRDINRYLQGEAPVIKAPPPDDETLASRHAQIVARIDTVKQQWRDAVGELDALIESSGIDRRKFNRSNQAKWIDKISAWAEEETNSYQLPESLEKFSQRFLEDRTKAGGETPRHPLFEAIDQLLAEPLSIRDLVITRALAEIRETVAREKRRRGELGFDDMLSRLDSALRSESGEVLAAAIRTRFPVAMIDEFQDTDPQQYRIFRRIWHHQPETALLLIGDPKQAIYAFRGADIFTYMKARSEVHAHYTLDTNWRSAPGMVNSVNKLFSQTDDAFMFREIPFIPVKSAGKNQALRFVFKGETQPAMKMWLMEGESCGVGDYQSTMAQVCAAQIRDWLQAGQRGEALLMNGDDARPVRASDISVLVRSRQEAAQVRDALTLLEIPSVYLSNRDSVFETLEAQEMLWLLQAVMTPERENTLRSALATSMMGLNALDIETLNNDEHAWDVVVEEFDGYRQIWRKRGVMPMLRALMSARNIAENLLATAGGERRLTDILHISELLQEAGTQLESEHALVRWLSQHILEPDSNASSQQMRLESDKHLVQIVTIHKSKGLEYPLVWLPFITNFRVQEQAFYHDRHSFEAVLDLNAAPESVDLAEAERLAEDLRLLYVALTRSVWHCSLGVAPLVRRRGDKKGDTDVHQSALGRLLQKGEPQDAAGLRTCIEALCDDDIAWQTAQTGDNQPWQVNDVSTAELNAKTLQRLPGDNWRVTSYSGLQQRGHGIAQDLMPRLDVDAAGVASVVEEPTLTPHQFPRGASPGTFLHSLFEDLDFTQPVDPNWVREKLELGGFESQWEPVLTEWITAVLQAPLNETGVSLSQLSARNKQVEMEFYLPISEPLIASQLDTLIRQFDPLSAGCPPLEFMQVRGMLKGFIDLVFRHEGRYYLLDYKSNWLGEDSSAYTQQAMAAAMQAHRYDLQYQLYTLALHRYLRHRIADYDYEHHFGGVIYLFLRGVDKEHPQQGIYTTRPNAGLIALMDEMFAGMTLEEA

SMILES | residual nuclease activity
CCn1cc(C(=O)O)c(=O)c2cnc(N3CCN(C(=S)NC(=O)c4cccc(C)c4)CC3)nc21 | 47%
CCn1cc(C(=O)O)c(=O)c2cnc(N3CCN(C(=O)Nc4ccccc4)CC3)nc21 | 91% (inactive)
CCn1cc(C(=O)O)c(=O)c2cnc(N3CCN(C(=S)NC(C)c4ccccc4)CC3)nc21 (configuration not stated) | 27%
CCn1cc(C(=O)O)c(=O)c2cnc(N3CCN(C(=S)Nc4ccc5c(c4)OCO5)CC3)nc21 | 46%
CCn1cc(C(=O)O)c(=O)c2cnc(N3CCN(C(=S)NC4CC5CCC4C5)CC3)nc21 (configuration not stated) | 75% (inactive)
CCn1cc(C(=O)O)c(=O)c2cnc(N3CCNCC3)nc21 | 93% (inactive)

Continued, values first:

residual nuclease activity | SMILES
68% (inactive) | CCn1cc(C(=O)O)c(=O)c2cnc(N3CCN(C(=S)Nc4ccccc4)CC3)nc21
51% | CCn1cc(C(=O)O)c(=O)c2cnc(N3CCN(C(=S)Nc4ccc(F)cc4)CC3)nc21
45% | CCn1cc(C(=O)O)c(=O)c2cnc(N3CCN(C(=S)NCc4ccccc4)CC3)nc21
50% | CCn1cc(C(=O)O)c(=O)c2cnc(N3CCN(C(=S)Nc4ccc(Cl)cc4)CC3)nc21
43% | CCn1cc(C(=O)O)c(=O)c2cnc(N3CCN(C(=S)Nc4ccccc4C(F)(F)F)CC3)nc21
8% | CCn1cc(C(=O)O)c(=O)c2cnc(N3CCN(C(=S)Nc4cccc(C(F)(F)F)c4)CC3)nc21
